Consider three compounds from ChEMBL document CHEMBL1135475, “One-pot synthesis of benzo[b]furan and indole inhibitors of tubulin polymerization” (J Med Chem, 2002).

The target in one assay is Tubulin (Bos taurus) (UniProt Q6B856+Q862L2+Q862F3). The experiment in a line: Percent inhibition of 5 uM of [3H]colchicine binding to 1 uM of tubulin by 5 uM of compound after a 10 minute incubation at 37 degrees C. Type of assay: protein assay. Put shortly:
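Tubulin purified to electrophoretic homogeneity from bovine brain, used at 1.0 µM with [3H]colchicine and inhibitor both at 5.0 µM. […] At least two independent experiments per compound.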

The next assay addresses Tubulin (Bos taurus, UniProt Q6B856+Q862L2+Q862F3). The experiment in a line: Inhibition of tubulin (10 uM) polymerization, after a 20 min incubation at 30 degrees Centigrade. Type of assay: functional.

The compound `COc1ccc(-c2oc3cc(OC)ccc3c2C(=O)c2cc(OC)c(OC)c(OC)c2)cc1` gave an inhibition on Tubulin (Bos taurus) of 77%.

In the case of `COc1ccc(-c2oc3cc(OC)ccc3c2-c2cc(OC)c(OC)c(OC)c2)cc1`, at Tubulin, the IC50 was greater than 40 µM. Take `COc1ccc2c(C(=O)c3cc(OC)c(OC)c(OC)c3)c(-c3ccc(OC)c(O)c3)sc2c1`: the inhibition on Tubulin (Bos taurus) was 21%.

The inhibition is the relative decrease from the control value, in per cent. Read a high inhibition as strong suppression. In general, IC50 refers to the midpoint of a concentration-inhibition curve. A lower IC50 goes with higher potency.
